pIC50: −log10 of the molar value.
Tests used:
[1] = biological target: PI3-kinase p110-delta/p85-alpha (Homo sapiens, UniProt O00329); test: Inhibition of human full length recombinant His-tagged PIK3CD/PIK3R1 expressed in baculovirus expression system after 60 mins by LanthaScreen Eu binding assay in presence of kinase tracer 314
In short: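 Binding displacement in 50 mM HEPES pH 7.5, 10 mM MgCl2, 1 mM EGTA, 0.01% Brij-35. Enzyme 0.5 nM with Eu-anti-GST antibody 2 nM added to pre-spotted compound, then tracer 314 10 nM (all final). Controls omit enzyme. 60 min at room temperature; TR-FRET read at excitation 320 nm, emission 615/665 nm. Results as pIC50.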

[2] = biological target: Phosphatidylinositol 4,5-bisphosphate 3-kinase catalytic subunit gamma isoform (Homo sapiens, UniProt P48736); test: Inhibition of human PI3Kgamma using PIP2 as substrate by HTRF assay in presence of biotin-PIP3
Chain of Phosphatidylinositol 4,5-bisphosphate 3-kinase catalytic subunit gamma isoform (P48736 whole entry, the tested form may be a part, canonical isoform): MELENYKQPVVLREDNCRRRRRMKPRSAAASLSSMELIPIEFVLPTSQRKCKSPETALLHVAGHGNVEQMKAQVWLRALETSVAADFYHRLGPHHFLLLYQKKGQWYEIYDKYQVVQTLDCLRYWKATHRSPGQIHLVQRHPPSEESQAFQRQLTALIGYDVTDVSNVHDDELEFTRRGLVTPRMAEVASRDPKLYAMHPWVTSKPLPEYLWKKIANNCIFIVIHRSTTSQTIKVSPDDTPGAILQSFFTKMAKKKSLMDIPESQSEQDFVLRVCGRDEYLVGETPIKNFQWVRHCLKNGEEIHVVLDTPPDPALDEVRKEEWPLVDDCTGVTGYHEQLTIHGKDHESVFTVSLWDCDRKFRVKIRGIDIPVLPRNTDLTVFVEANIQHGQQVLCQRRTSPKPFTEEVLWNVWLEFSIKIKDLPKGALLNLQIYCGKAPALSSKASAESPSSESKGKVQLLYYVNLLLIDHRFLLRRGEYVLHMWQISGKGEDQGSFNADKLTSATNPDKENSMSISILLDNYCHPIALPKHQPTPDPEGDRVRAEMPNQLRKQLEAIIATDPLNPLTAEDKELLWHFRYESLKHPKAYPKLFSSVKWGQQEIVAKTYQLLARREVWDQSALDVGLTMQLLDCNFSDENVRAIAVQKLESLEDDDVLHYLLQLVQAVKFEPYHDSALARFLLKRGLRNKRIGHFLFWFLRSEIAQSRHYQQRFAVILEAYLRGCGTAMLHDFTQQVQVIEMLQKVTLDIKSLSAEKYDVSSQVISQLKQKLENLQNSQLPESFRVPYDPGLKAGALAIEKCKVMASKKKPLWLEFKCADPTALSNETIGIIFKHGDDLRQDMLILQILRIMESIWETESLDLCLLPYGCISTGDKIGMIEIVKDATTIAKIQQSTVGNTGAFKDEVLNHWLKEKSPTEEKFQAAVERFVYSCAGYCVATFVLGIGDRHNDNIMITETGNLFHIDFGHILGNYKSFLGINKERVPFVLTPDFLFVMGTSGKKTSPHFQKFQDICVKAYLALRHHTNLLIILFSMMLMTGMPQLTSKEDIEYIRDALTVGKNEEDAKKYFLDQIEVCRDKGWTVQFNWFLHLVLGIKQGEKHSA
In short: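 HTRF enzyme assay: PI3Kγ added to mix of ATP, MgCl2 and PIP2 substrate (apparent Km 200 µM ATP, 15 µM PIP2). PIP3 product read by displacement of biotin-PIP3 from Eu-anti-GST antibody/GST-GRP1 PH domain/biotin-PIP3/streptavidin-APC complex. Primary screen at 10 µM, hits >2 SD from mean; confirmation in triplicate at 10 µM; dose response as pIC50.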

Chain of PI3-kinase p110-delta/p85-alpha (P27986 whole entry): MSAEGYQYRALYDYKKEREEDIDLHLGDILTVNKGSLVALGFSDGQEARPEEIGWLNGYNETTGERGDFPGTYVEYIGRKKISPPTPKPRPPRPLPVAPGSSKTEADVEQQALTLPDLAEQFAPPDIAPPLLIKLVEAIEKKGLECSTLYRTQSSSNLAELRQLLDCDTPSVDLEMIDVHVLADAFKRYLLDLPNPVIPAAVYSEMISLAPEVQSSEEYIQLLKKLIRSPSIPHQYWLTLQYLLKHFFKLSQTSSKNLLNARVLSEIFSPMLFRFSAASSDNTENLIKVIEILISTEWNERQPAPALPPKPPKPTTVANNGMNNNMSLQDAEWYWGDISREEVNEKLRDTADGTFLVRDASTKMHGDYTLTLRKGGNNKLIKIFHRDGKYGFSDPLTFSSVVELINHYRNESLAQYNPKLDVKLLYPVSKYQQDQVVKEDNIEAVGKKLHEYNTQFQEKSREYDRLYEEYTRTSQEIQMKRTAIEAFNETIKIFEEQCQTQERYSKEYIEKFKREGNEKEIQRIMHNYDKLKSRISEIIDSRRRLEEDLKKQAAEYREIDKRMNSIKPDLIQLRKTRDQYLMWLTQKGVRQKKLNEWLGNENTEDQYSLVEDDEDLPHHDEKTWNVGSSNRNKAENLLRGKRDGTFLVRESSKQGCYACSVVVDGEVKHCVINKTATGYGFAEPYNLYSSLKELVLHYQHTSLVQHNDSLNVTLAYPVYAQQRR
Chain of PI3-kinase p110-delta/p85-alpha (O00329 whole entry): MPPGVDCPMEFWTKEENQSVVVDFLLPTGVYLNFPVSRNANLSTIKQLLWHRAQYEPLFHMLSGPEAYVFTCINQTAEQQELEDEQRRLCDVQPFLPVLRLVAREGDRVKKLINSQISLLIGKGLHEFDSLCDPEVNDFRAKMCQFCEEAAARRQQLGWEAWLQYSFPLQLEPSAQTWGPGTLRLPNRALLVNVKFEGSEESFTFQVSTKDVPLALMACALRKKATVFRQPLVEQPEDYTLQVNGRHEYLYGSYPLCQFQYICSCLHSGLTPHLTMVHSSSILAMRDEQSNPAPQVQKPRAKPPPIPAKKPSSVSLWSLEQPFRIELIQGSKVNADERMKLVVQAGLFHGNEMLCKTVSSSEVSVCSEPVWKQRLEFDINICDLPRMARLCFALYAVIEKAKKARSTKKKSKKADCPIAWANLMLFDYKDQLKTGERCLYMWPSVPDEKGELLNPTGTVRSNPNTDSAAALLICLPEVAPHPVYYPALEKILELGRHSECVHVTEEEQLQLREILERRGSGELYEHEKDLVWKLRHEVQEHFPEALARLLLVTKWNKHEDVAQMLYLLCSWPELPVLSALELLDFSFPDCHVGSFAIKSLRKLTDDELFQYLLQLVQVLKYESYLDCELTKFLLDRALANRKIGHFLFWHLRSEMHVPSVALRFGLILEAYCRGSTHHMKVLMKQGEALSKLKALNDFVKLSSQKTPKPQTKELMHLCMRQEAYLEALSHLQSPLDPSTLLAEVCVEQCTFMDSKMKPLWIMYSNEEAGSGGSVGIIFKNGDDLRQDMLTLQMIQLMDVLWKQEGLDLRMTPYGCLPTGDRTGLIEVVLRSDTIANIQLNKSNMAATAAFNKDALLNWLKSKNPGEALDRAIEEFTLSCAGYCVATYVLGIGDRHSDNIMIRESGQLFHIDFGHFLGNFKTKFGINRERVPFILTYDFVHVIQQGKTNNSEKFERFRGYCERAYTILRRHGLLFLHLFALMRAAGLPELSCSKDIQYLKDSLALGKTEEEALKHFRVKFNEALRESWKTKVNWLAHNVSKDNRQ

Compound: Cc1nn(-c2ccccc2)c2c1-c1nc(N)ncc1CC2
- pIC50 [1]: 5.09

Compound: Cn1ccc2cc(-c3cnc4cnc(-c5cccc(C(N)=O)c5)cn34)ccc21
- pIC50 [1]: 6.37

Compound: Clc1ccc2ncnc(NCCCc3ccccc3)c2c1
- pIC50 [1]: 5.50

Compound: COc1cc(Nc2ccn3ncc(-c4cccc(C(N)=O)c4)c3n2)cc(OC)c1OC
- pIC50 [2]: 5.21

Compound: Cc1nc2ccc(Cl)cn2c1-c1ccnc(N)n1
- pIC50 [1]: 5.59

Compound: CN1CCC(NCc2ccc(Nc3ncc4cnn([C@H]5C[C@@H]6CC[C@H]5C6)c4n3)cc2)CC1
- pIC50 [1]: 6.47

Compound: CN(Cc1ccccc1)c1ncnc2ccc(Br)cc12
- pIC50 [1]: 5.16

Compound: COc1cncc(-c2cnn3ccc(NC4CCC(O)CC4)nc23)c1 (stereo unspecified)
- pIC50 [2]: 5.24

Compound: O=C(C1CC=CCC1)N1CCCC(c2n[nH]c3ncccc23)C1 (stereo unspecified)
- pIC50 [1]: 5.07

Compound: FC(F)(F)c1cc(Nc2nc3ccccc3s2)cc(C(F)(F)F)c1
- pIC50 [2]: 5.26

Compound: COc1cc(-c2cnn3ccc(Nc4ccc(C(C)C)cc4)nc23)ccc1O
- pIC50 [2]: 5.62

Compound: c1cncc(CCNc2ccc3ncc(-c4cc5ccccc5s4)n3n2)c1
- pIC50 [1]: 5.19

Compound: NC(=O)c1nc(-c2ccc3ncccc3c2)nc2c1[nH]c(=O)n2CCc1ccccc1
- pIC50 [1]: 5.61

Compound: Clc1ccc2ncnc(NCCOc3ccccc3)c2c1
- pIC50 [1]: 5.26

Compound: COc1cc(-c2cnc3ccc(NCc4ccco4)nn23)ccc1O
- pIC50 [2]: 5.16

Compound: c1ccc(CSc2nc(N3CCOCC3)c3sccc3n2)cc1
- pIC50 [1]: 5.42

Reference: ChEMBL document CHEMBL3813684, “A Prospective Virtual Screening Study: Enriching Hit Rates and Designing Focus Libraries To Find Inhibitors of PI3Kδ and PI3Kγ” (J Med Chem, 2016)
